Data published in ChEMBL document CHEMBL4665652, “Discovery of novel quinoline sulphonamide derivatives as potent, selective and orally active RORγ inverse agonists” (Bioorg Med Chem Lett, 2019).
pEC50: −log10 of the molar value.

Columns and labels:
[1] = (§1) In vivo inverse agonist activity at RORgamma in MOG(35-55) peptide/PTX-induced mechanistic C57BL/6 mouse model assessed as anti-CD3 induced IL-17A level in serum at 10 mg/kg, po dosed for 5 days during MOG/PTX priming and followed by 45 mins prior to anti-CD3 challenge and measured after 2 hrs relative to control; format: functional; conditions: time 5 day
Outline: (§2)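 Mice immunized with mouse MOG35-55 peptide plus pertussis toxin. After 5 days, compound given orally as a suspension in methylcellulose 400cp + 1% poloxamer, 45 min before an anti-CD3 challenge. Circulating cytokines measured 2 h later. Comparison vs vehicle by Dunnett post test.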

[2] = as §1, with “IL-6” for “IL-17A”, “30” for “10”; format: functional; conditions: time 5 day; outline: as §2
[3] = as §1, with “IL-22” for “IL-17A”; format: functional; conditions: time 5 day; outline: as §2
[4] = AUClast in mouse at 10 mg/kg, po; format: ADME, organism-based; design: route oral, time 0 - last, dose 10 mg/kg; conditions: in vivo
Outline: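 Mice dosed orally at 10, 30 or 100 mg/kg as a suspension in 1% methylcellulose 400cp + 0.1% Poloxamer (188). Tmax, Cmax, AUClast and oral t1/2 were taken from plasma concentration–time profiles. Ratios are the value at each dose over the value at 10 mg/kg.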

[5] = Ratio of Cmax in mouse at 30 mg/kg, po to Cmax in mouse at 10 mg/kg, po; format: ADME, organism-based; conditions: in vivo
Outline: (§3)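 Mice dosed orally with an ascending-dose series at 10, 30 and 100 mg/kg. Compound given as a suspension in 1% methylcellulose 400cp + 0.1% poloxamer. Plasma Tmax taken from the concentration profiles. The Cmax ratio is expressed relative to the 10 mg/kg dose.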

[6] = as §1, with “TNFalpha” for “IL-17A”, “30” for “10”; format: functional; conditions: time 5 day; outline: as §2
[7] = Half life in mouse at 100 mg/kg, po; format: ADME, organism-based; conditions: in vivo
Outline: (§4)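 Oral ascending-dose PK in mice at 100 mg/kg (ratios against 10 mg/kg), given as a suspension in 1% methylcellulose 400cp + 0.1% Poloxamer. Cmax, AUClast and t1/2 come from plasma profiles.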

[8] = Cmax in mouse at 100 mg/kg, po; format: ADME, organism-based; design: route oral, dose 100 mg/kg; conditions: in vivo; outline: as §4
Mus musculus [9] = assay: Immunosuppressive activity in PLP (139 to 151 residues)-induced experimental autoimmune encephalomyelitis mouse model assessed as reduction in disease onset at 60 mg/kg, po administered bid starting from immunization relative to control; format: functional
Outline: (§5)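 EAE induced in mice by immunization with proteolipid protein peptide PLP139-151; ascending paralysis develops 10–12 days post-immunization. Compound dosed orally b.i.d. starting from immunization. Disease onset/incidence scored relative to control.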

Mus musculus [10] = assay: Immunosuppressive activity in PLP (139 to 151 residues)-induced experimental autoimmune encephalomyelitis mouse model assessed as incidence of disease at 30 mg/kg, po administered bid starting from immunization relative to control; format: functional; outline: as §5
[11] = Stability in human microsomes assessed as unbound intrinsic clearance; format: ADME, Microsome
Outline: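 Unbound intrinsic clearance measured in human and mouse liver microsomes, expressed in L/h/kg. Values are geometric means of at least two separate runs.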

[12] = Tmax in mouse at 30 mg/kg, po; format: ADME, organism-based; conditions: in vivo; outline: as §3
[13] = Plasma clearance in mouse at 10 mg/kg, po or 1 mg/kg, iv; format: ADME, organism-based
Outline: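 Mouse PK with iv 1 mg/kg and po 10 mg/kg, oral dose as a suspension in 1% methylcellulose 400cp + 0.1% Poloxamer 188. Plasma clearance (total and unbound), iv t1/2 and oral bioavailability F were derived from the iv and po profiles.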

[14] = as §1, with “IL-2” for “IL-17A”; format: functional; conditions: time 5 day; outline: as §2
[15] = Tmax in mouse at 10 mg/kg, po; format: ADME, organism-based; conditions: in vivo; outline: as §3
[16] = as §1, with “TNFalpha” for “IL-17A”; format: functional; conditions: time 5 day; outline: as §2
[17] = as §1, with “IFNgamma” for “IL-17A”, “30” for “10”; format: functional; conditions: time 5 day; outline: as §2
[18] = target: T1, Nuclear receptor ROR-gamma (Homo sapiens, UniProt P51449); assay: Inverse agonist activity at RORgamma in human CD4+ T cells assessed as inhibition of IL17A secretion after 72 hrs by ELISA; format: cell-based, CD4+ve Th
T1 sequence (P51449 whole entry): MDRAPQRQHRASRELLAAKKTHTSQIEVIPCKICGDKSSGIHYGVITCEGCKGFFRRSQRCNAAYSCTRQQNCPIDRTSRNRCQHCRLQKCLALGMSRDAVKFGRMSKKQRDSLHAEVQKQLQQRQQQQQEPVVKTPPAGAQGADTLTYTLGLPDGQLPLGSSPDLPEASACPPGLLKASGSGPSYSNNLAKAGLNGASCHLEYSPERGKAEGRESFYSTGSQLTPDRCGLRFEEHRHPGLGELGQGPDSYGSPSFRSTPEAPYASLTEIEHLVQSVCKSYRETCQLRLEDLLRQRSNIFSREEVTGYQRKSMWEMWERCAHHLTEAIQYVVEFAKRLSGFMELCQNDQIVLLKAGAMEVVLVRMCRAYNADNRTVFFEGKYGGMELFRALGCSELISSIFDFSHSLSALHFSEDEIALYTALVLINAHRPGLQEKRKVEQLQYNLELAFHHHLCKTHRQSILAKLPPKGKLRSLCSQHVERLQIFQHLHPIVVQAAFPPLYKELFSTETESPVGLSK

[19] = as §1, with “30” for “10”; format: functional; conditions: time 5 day; outline: as §2
Cytochrome P450 2C9 = Cytochrome P450 2C9 (Homo sapiens, UniProt P11712); assay: Drug metabolism assessed as CYP2C9 (unknown origin) mediated metabolite formation; format: ADME
[20] = as §1, with “IFNgamma” for “IL-17A”; format: functional; conditions: time 5 day; outline: as §2
[21] = Ratio of Cmax in mouse at 100 mg/kg, po to Cmax in mouse at 10 mg/kg, po; format: ADME, organism-based; conditions: in vivo; outline: as §4
[22] = as §1, with “100” for “10”; format: functional; conditions: time 5 day; outline: as §2
[23] = as §1, with “IL-2” for “IL-17A”, “30” for “10”; format: functional; conditions: time 5 day; outline: as §2

Chain of Cytochrome P450 2C9 (P11712 whole entry): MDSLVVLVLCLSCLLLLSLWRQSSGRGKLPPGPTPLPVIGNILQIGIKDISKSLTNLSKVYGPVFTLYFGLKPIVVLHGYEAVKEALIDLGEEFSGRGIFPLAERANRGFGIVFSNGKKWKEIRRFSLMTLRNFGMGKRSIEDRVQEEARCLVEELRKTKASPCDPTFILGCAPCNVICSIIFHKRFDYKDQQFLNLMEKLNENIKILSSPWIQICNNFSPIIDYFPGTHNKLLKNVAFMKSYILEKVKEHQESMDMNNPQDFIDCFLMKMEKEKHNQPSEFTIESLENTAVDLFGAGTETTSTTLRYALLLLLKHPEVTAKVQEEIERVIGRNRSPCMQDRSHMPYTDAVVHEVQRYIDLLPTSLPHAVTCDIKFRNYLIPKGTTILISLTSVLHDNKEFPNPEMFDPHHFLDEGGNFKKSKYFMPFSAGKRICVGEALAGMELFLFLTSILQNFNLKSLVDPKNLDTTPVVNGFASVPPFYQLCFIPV

- AUC(0-t) [4]: 3900 ng·h/mL
- Ratio [5]: 3.5
- half-life [7]: 132 min
- Cmax [8]: 27500 ng/mL
- CL free [11]: 33 mL/min/kg
- Tmax [12]: 15 min
- clearance [13]: 27.5 mL/min/kg
- Tmax [15]: 15 min
- pEC50 [18]: 6.82
- Fm (Cytochrome P450 2C9): 6%
- Ratio [21]: 8.3
SMILES: CNC(=O)[C@@H]1CCCN1S(=O)(=O)c1ccc(Cl)c(COc2cccc3c(-c4cncn4C)cc(C(C)C)nc23)c1Cl
- Activity [1]: -23%
- Activity [2]: -56%
- Activity [3]: -16%
- Activity [6]: -27%
- inhibition in vivo at 60 mg/kg (Mus musculus [9]): 81%
- Activity (Mus musculus [10]): 100%
- Activity [14]: -39%
- Activity [16]: -22%
- Activity [17]: -45%
- Activity [19]: -52%
- Activity [20]: -39%
- Activity [22]: -62%
- Activity [23]: -30%
